Screening data deposited in PubChem BioAssay by Columbia University Molecular Screening Center.
INS promoter act – TRM-6 insulin promoter activation; TRM-6 cells, insulin promoter eGFP reporter, imaging; plate-scaled: unstimulated 0, stimulated control 100; AID 1296; activation, % at 2 µM; 130,000 compounds, 0.81% hits;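 active = activation at 2 µM above a set limit, confirmed on inspection of the cell images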;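 note: share of cells whose green reporter signal exceeds an intensity cutoff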
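Test system: human fetal islet-derived TRM-6 cells with tamoxifen-inducible insulin promoter–eGFP reporter. Compound dosing: 2 µM final, single concentration. Incubation: tamoxifen pre-incubation 15 h overnight, then compound exposure 48 h at 37 °C. Signal: fixed-cell fluorescence microscopy, eGFP plus Hoechst.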
Starred values were filed as active, the others as inactive. The full list was thinned out, with hits kept by preference.

Screening S=C(Nc1ccc(Oc2ccc(NC(=S)NC3CCCCC3)cc2)cc1)NC1CCCCC1 returned INS promoter act 0.
`COc1cc(C)nc(NS(=O)(=O)c2ccc(C)cc2)n1` gave INS promoter act 3.
Screening CN(C)S(=O)(=O)c1cccc(NC(=O)COC(=O)/C=C/c2ccc([N+](=O)[O-])cc2)c1 returned INS promoter act -8.
`N/C(=N\OC(=O)Oc1ccccc1)c1ccc(Br)cc1` gave INS promoter act 493*.
`COc1ccc(CNC(=O)COc2cc(=O)n(C)c3ccccc23)cc1` gave INS promoter act -7.
Screening CCC(C(=O)Nc1cc(C(=O)Nc2cc(C)ccn2)ccc1Cl)c1ccccc1 (configuration not stated) returned INS promoter act 0.
COc1ccc(Br)cc1C(=O)Nc1nnn(C)n1 was read as INS promoter act 0.
Screening CCCN(CCC)c1nc(N)nc(-c2cc(Cl)ccc2OC)n1 returned INS promoter act 83*.
`CCCCN(CCCC)NC(=O)c1ccccc1` gave INS promoter act -7.
Screening CCCc1cc(=O)[nH]c(SCC(=O)N2CCN(S(=O)(=O)c3ccc(Cl)cc3)CC2)n1 returned INS promoter act -6.
COc1ccc(N2CCN(S(=O)(=O)c3ccc(Cl)s3)CC2)cc1 was read as INS promoter act 2.
Cc1ccccc1C1CC(=O)NC2=C1C(=O)CCC2 (configuration not stated) was read as INS promoter act -9.
COc1cc(C2NC(=O)C(C#N)=C(S)N2c2ccccc2)ccc1OC(C)C (configuration not stated) was read as INS promoter act 192.
For COc1cccc(N(CC(=O)NCCSc2ccc(Cl)cc2)S(C)(=O)=O)c1 the results were INS promoter act 93*.
COc1ccc(CNc2nc3c(c(C(F)(F)F)n2)CCCCC3)cc1 was read as INS promoter act 4.
`Cc1csc(NS(=O)(=O)c2cccc([N+](=O)[O-])c2)n1` gave INS promoter act -7.
O=C(NCCC1=CCCCC1)C(=O)NCC(c1ccco1)N1CCN(c2ccccc2F)CC1 (configuration not stated) was read as INS promoter act 7.
Screening CCOC(=O)c1c(CN2CCN(C)CC2)oc2ccc(OC)cc12 returned INS promoter act 138*.
Screening COc1ccc(-c2nc(C)c(C(C)=O)n2O)cc1[N+](=O)[O-] returned INS promoter act 0.
`CC(C)[C@H](NC(=O)c1ccccc1)C(=O)OCC(=O)NCc1ccc(F)cc1` gave INS promoter act 5.
For Cc1ccc(NC(=O)c2cccc(S(=O)(=O)N(C)c3ccccc3)c2)cc1S(=O)(=O)N1CCOCC1 the results were INS promoter act 3.
`COc1ccc(S(=O)(=O)N(C)CC(=O)N2CCOCC2)cc1` gave INS promoter act -7.
`Cc1ccc(S(=O)(=O)NCC2NCCc3ccccc32)cc1` (configuration not stated) gave INS promoter act 0.
Screening C=C(C)C1CC=C(C)/C(=N\NC(=S)Nc2ccc(C)cc2)C1 (configuration not stated) returned INS promoter act -6.
For N#CCCn1c(SCC(=O)Nc2ccc(N3CCOCC3)cc2)nc2ccccc21 the results were INS promoter act 8.
CCOc1ccc(/C=N/Nc2nc(N3CCCC3)nc(N3CCCC3)n2)cc1OC was read as INS promoter act -6.
COc1ccc(N/C=C\C(=O)c2ccc3c(c2)OCO3)cc1 was read as INS promoter act 6.
CCOC(=O)c1oc2ccc(S(=O)(=O)Nc3ccc4c(c3)n(C)c(=O)n4C)cc2c1C was read as INS promoter act 6.
`Cc1nn(C)c(Oc2cccc(Cl)c2)c1C(=O)Nc1ccc(F)cc1` gave INS promoter act -3.
O=S(=O)(NCC1CCCO1)c1cccc(S(=O)(=O)N2CCCC2)c1 (configuration not stated) was read as INS promoter act 0.
CC(C)c1ccc2c(c1)C1Cc3ccccc3C1N2 (configuration not stated) was read as INS promoter act 137.
`COc1ccc(Cc2n[nH]c(=S)o2)cc1` gave INS promoter act 479*.
`CCOC(=O)C1C(=O)C=C(Nc2ccccc2F)CC1c1ccccc1` (configuration not stated) gave INS promoter act 0.
COc1ccc2nc(/N=C/c3c(C)[nH]n(-c4ccc(C)cc4C)c3=O)sc2c1 was read as INS promoter act 0.
For N#CCC(=O)N/N=C/c1cc(-c2ccccc2)n(-c2ccc(Cl)cc2)c1-c1ccccc1 the results were INS promoter act 0.
CCOC(=O)N1CCN(C(=O)Cc2cccs2)CC1 was read as INS promoter act 7.
Screening O=C(OCc1nnc(-c2ccccc2)o1)c1cccnc1Cl returned INS promoter act -7.
Screening COc1cccc(C2C3CN(C)CC=C3C(C#N)=C(N)C2(C#N)C#N)c1OC (configuration not stated) returned INS promoter act 147*.
Screening Cn1c(=O)c2c(nc(SCC(=O)N3CCc4ccccc43)n2Cc2ccc(F)cc2)n(C)c1=O returned INS promoter act -71.
Screening Cc1c(=O)n(OCc2ccccc2)c2ccccc2[n+]1[O-] returned INS promoter act 356.
`CN(C(=O)CSC1=NC2C(N=N1)c1cc(Br)ccc1N2C)C1CCCCC1` (configuration not stated) gave INS promoter act -2.
For Cc1onc(-c2c(F)cccc2Cl)c1C(=O)Nc1ccc(S(=O)(=O)Nc2ncccn2)cc1 the results were INS promoter act 0.
For O=[N+]([O-])c1ccc(S(=O)(=O)CC2CSc3nc4ccccc4n32)cc1 (configuration not stated) the results were INS promoter act -3.
C[N+]1(CC(=O)Nc2ccc(F)cc2)CCN(C(=O)c2ccco2)CC1 was read as INS promoter act -3.
COc1ccc(Cl)cc1C(=O)NC(=S)Nc1cc(-c2nc3ccccc3[nH]2)ccc1C was read as INS promoter act -6.
`O=C1OC(N2CCN(C(=O)C3CCCO3)CC2)c2ccccc21` (configuration not stated) gave INS promoter act 173*.
For Brc1ccc(CSc2nnc(-c3ccccn3)n2Cc2ccco2)cc1 the results were INS promoter act 0.
CCN(CC)S(=O)(=O)c1ccc(NC(=O)CCC2CCCCC2)cc1 was read as INS promoter act -8.
CC(C)CCNC(=O)CN(C(=O)CCC(=O)Nc1ccccn1)c1ccc2c(c1)OCO2 was read as INS promoter act -6.
For CCC(C)(C)NC(=O)C(c1ccco1)N(C(=O)Cn1nnc2ccccc21)c1ccc2c(c1)OCO2 (configuration not stated) the results were INS promoter act 83*.
`Nc1ccc(C(=O)OC2CCOC2=O)cc1[N+](=O)[O-]` (configuration not stated) gave INS promoter act -7.
`Cc1cc(C(=O)COC(=O)CCc2nc3ccccc3s2)c(C)n1C` gave INS promoter act 78*.
`Cc1ccnc(NC(=S)NC(=O)c2cccs2)c1` gave INS promoter act 7.
Screening Cc1ccc(N=C2NC(=O)/C(=C\c3ccc(C)s3)S2)cc1 returned INS promoter act 7.
Screening O=C(/C=C\c1ccc2c(c1)OCO2)Nc1c2c(nn1-c1ccc(Cl)cc1)CSC2 returned INS promoter act -7.
`N#CCCn1ncn(-c2ccccc2)c1=S` gave INS promoter act 173*.
COc1cccc(N/C=C/C(=O)c2ccc(Br)cc2)c1 was read as INS promoter act 4.
CCOC(=O)N1CCN(/C=C(\C#N)c2nc3ccccc3s2)CC1 was read as INS promoter act 7.
Screening COc1cccc(-c2nnc(SCC(=O)NCc3ccc4c(c3)OCO4)n2Cc2ccco2)c1 returned INS promoter act -4.
N#C/C(=C(/O)C(Cl)c1ccccc1)c1nc2ccccc2s1 (configuration not stated) was read as INS promoter act -3.
